Measured values: ChEMBL document CHEMBL3112463, “Synthesis and biological activity of polyalthenol and pentacyclindole analogues” (2014)
In brackets after ≈: the same amount, converted by molar mass.

Experiments:
Type in all cases: functional
SW1573 = experiment: Antiproliferative activity against human SW1573 cells assessed as growth inhibition after 48 hrs by SRB assay; settings: SW1573, 48 h
Procedure, shortened: (§1)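 Cells maintained at 37 °C, 5% CO₂ in medium with foetal calf serum and 2 mM L-glutamine. Trypsinized into antibiotic medium, >97% viable by trypan blue, plated at 10,000 cells/well. Triplicate dilutions from DMSO stocks (0.25% v/v DMSO control) added on day 1 for 48 h. TCA fixation (50%, 4 °C, 60 min), SRB stain, OD 492 nm corrected for medium-only blank.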

WiDr = experiment: Antiproliferative activity against human WiDr cells assessed as growth inhibition after 48 hrs by SRB assay
Procedure, shortened: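 WiDr cells seeded at 20,000 cells/well after trypsinization into antibiotic-containing medium (trypan blue viability >97%). Culture at 37 °C, 5% CO₂ with foetal calf serum and 2 mM L-glutamine. Exposure to triplicate compound dilutions from DMSO stocks (0.25% v/v DMSO control) started day 1, lasting 48 h. Fixed with ice-cold 50% TCA, 60 min at 4 °C, then SRB, OD 492 nm background-subtracted.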

T47D = experiment: Antiproliferative activity against human T47D cells assessed as growth inhibition after 48 hrs by SRB assay
Procedure, shortened: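 T-47D cells grown at 37 °C, 5% CO₂ in serum- and 2 mM L-glutamine-containing medium. Trypsinized, viability >97% by trypan blue, seeded at 15,000 cells/well. Compounds added day 1 in triplicate dilutions (DMSO vehicle 0.25% v/v as control) for 48 h. Cold 50% TCA fixation 60 min at 4 °C, SRB read at 492 nm with blank correction.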

[1] = Antiproliferative activity against human HBL100 cells assessed as growth inhibition after 48 hrs by SRB assay; settings: HBL-100, 48 h; procedure, shortened: as §1
HeLa = experiment: Antiproliferative activity against human HeLa cells assessed as growth inhibition after 48 hrs by SRB assay; procedure, shortened: as §1
A549 = experiment: Antiproliferative activity against human A549 cells assessed as growth inhibition after 48 hrs by SRB assay; settings: A549, 48 h
Procedure, shortened: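 Cells kept in medium with foetal calf serum and 2 mM L-glutamine at 37 °C, 5% CO₂. Trypsinized, resuspended in penicillin/streptomycin medium, >97% trypan blue viability, seeded at 10,000 cells/well. Compounds from DMSO stocks (0.25% v/v DMSO control), triplicate dilutions, added day 1 for 48 h. Fixed with cold 50% TCA for 60 min at 4 °C, then SRB staining, OD 492 nm, background corrected.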

Staphylococcus aureus = experiment: Antimicrobial activity against Staphylococcus aureus ATCC 29213 after 24 hrs by broth microdilution method; settings: ATCC 29213, 24 h
Procedure, shortened: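 Bacteria grown on nutrient agar at 35–37 °C for 24 h, then suspended in normal saline to approx. […] by matching to 0.5 McFarland standard. Broth microdilution in Mueller Hinton broth with growth and sterility controls, compounds first dissolved in DMSO.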

Compound	GI50 (SW1573)	GI50 (WiDr)	GI50 (T47D)	GI50 [1]	GI50 (HeLa)	GI50 (A549)	MIC (Staphylococcus aureus)
COC(=O)[C@@]1(C)CCC=C2[C@@H]1CC[C@@H](C)[C@]2(C)Cc1c(C)[nH]c2c(Cl)cccc12	19 µM	29 µM	27 µM	22 µM	17 µM	20 µM	
COC(=O)[C@@]1(C)CC[C@@H]2C3=C1CC[C@@H](C)[C@]3(C)C[C@@H]1c3cccc(Br)c3N[C@H]21	44 µM	54 µM	37 µM	40 µM	22 µM	42 µM	
COC(=O)[C@@]1(C)CCC=C2[C@@H]1CC[C@@H](C)[C@]2(C)Cc1c(C)[nH]c2ccc(OC)cc12	15 µM	17 µM	21 µM	16 µM	12 µM	16 µM	
COC(=O)[C@@]1(C)CCC=C2[C@@H]1CC[C@@H](C)[C@]2(C)Cc1c(C)[nH]c2ccc(C(F)(F)F)cc12	15 µM	21 µM	21 µM	16 µM	12 µM	17 µM	
COC(=O)[C@@]1(C)CC[C@@H]2C3=C1CC[C@@H](C)[C@]3(C)C[C@@H]1c3cc(Cl)ccc3N[C@H]21	38 µM	48 µM	28 µM	28 µM	23 µM	35 µM	
COC(=O)[C@@]1(C)CCC=C2[C@@H]1CC[C@@H](C)[C@]2(C)Cc1c(C)[nH]c2ccccc12	14 µM	19 µM	17 µM	14 µM	11 µM	15 µM	
COC(=O)[C@@]1(C)CCC=C2[C@@H]1CC[C@@H](C)[C@]2(C)Cc1c(C=O)[nH]c2ccccc12	7.9 µM	20 µM	17 µM	7.5 µM	4.4 µM	45 µM	50 µM (≈ 19.7 µg/mL)
